Test results: ChEMBL document CHEMBL2176871, “Development of ligands at γ-aminobutyrric acid type A (GABAA) receptor subtype as new agents for pain relief” (Bioorg Med Chem, 2011)
The source made the active and inactive calls.

How the values were obtained:
Bos taurus = species: Bos taurus; test: Displacement of [3H]Ro151788 from GABA(A)/BzR in bovine cerebral cortex membrane at 10 uM; assay type: cell membranes
Summary of the method: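 Bovine cerebral cortex membranes in 50 mM Tris-citrate pH 7.4; [3H]flumazenil displacement. Compounds first tested at a fixed 10 µM; Ki determined only when inhibition exceeded 80%, using at least six concentrations. Five experiments run in triplicate; IC50 obtained by iterative curve fitting and converted to Ki with the Cheng–Prusoff equation.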

Mus musculus [1] = test: Antihyperalgesic activity against streptozotocin-induced hyperalgesia in Swiss albino mouse […] assessed as licking latency time at 30 mg/kg, po after 60 mins by hot plate test (reference value: 10.6 +/- 0.7 secs); assay type: functional
Mus musculus [2] = test: Antihyperalgesic activity Swiss albino mouse […] assessed as licking latency time at 30 mg/kg, po after 60 mins by hot plate test (reference value: 17.4 +/- 1.2 secs); assay type: functional
Summary of the method: (§1)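 Hot plate at 52.5 ± 0.1 °C in non-diabetic male Swiss mice. Latency to licking of fore or hind paws was timed before dosing and every 15 min up to 60 min after oral dosing. Mice with pretest latencies below 12 s or above 18 s were excluded. Cut-off was 45 s.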

Mus musculus [3] = test: Antihyperalgesic activity against streptozotocin-induced hyperalgesia in Swiss albino mouse […] assessed as licking latency time at 30 mg/kg, po after 45 mins by hot plate test (reference value: 10.6 +/- 0.7 secs); assay type: functional
Mus musculus [4] = test: Antihyperalgesic activity Swiss albino mouse […] assessed as licking latency time at 30 mg/kg, po after 45 mins by hot plate test (reference value: 17.4 +/- 1.2 secs); assay type: functional; summary of the method: as §1
Mus musculus [5] = test: Antihyperalgesic activity against streptozotocin-induced hyperalgesia in Swiss albino mouse […] assessed as licking latency time at 30 mg/kg, po after 30 mins by hot plate test (reference value: 10.6 +/- 0.7 secs); assay type: functional
Mus musculus [6] = test: Antihyperalgesic activity Swiss albino mouse […] assessed as licking latency time at 30 mg/kg, po after 30 mins by hot plate test (reference value: 17.4 +/- 1.2 secs); assay type: functional; summary of the method: as §1
Mus musculus [7] = test: Antihyperalgesic activity against streptozotocin-induced hyperalgesia in Swiss albino mouse […] assessed as licking latency time at 30 mg/kg, po after 15 mins by hot plate test (reference value: 10.6 +/- 0.7 secs); assay type: functional
Mus musculus [8] = test: Antihyperalgesic activity Swiss albino mouse […] assessed as licking latency time at 30 mg/kg, po after 15 mins by hot plate test (reference value: 17.4 +/- 1.2 secs); assay type: functional; summary of the method: as §1
Mus musculus [9] = test: Anxiolytic-like activity in Swiss albino mouse at 30 mg/kg, po after 30 mins by light/dark box test; assay type: functional, organism-based; parameters: dose 30 mg/kg
Summary of the method: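 Male Swiss mice tested in a two-compartment light/dark box. Transfers between compartments and time spent in the lit side recorded. Compound given po 30 min before testing, in 10 ml/kg; flumazenil given i.p. for antagonism; 8 mice per group.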

Mus musculus [10] = test: Analgesic activity in Swiss albino mouse abdominal constriction model assessed as decrease in number of acetic acid-induced writhing at 30 to 60 mg/kg, po after 30 mins; assay type: functional, organism-based; conditions: Abdomen
Summary of the method: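 Male Swiss albino mice (23–30 g). Compounds given po in 1% CMC vehicle 30 min before the test. Acetic acid 0.6% injected i.p. at 10 ml/kg. Stretching movements were counted for 10 min, starting 5 min after the acetic acid injection. 8–15 mice per group.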

Mus musculus [11] = test: Anticonvulsant activity in Swiss albino mouse […] assessed as protection against intraperitoneally administered pentylenetetrazol-induced seizures at 30 mg/kg, po after 30 mins; assay type: functional
Summary of the method: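 Male Swiss albino mice. Compounds given po and PTZ 90 mg/kg injected 30 min later; PTZ was dissolved in 0.9% NaCl saline. Clonic generalized convulsions were recorded over 30 min. Each value is the mean of 10 mice. The methods give the PTZ route as s.c. and the table footnote gives it as ip.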

Rattus norvegicus [12] = test: Antinociceptive activity in Sprague-Dawley rat mononeuropathy pain model assessed as increase in injured paw pressure at 100 mg/kg, po after 45 mins by paw pressure test relative to non-treated control; assay type: functional
Summary of the method: (§2)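 Chronic constriction injury: loose ligatures placed on the common sciatic nerve under chloral hydrate; contralateral sham dissection. Tested 14 days after surgery. Paw pressure applied at 32 g/s; threshold taken as the force causing the first struggle; cut-off 250 g; pretest outliers (<40 g or >75 g) excluded. Oral dosing in 10 ml/kg; read at 15, 30 and 45 min; compared with a CMC-treated group.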

Rattus norvegicus [13] = test: Antinociceptive activity in Sprague-Dawley rat mononeuropathy pain model assessed as increase in injured paw pressure at 100 mg/kg, po after 30 mins by paw pressure test relative to non-treated control; assay type: functional; summary of the method: as §2
Rattus norvegicus [14] = test: Antinociceptive activity in Sprague-Dawley rat mononeuropathy pain model assessed as increase in injured paw pressure at 100 mg/kg, po after 15 mins by paw pressure test relative to non-treated control; assay type: functional; summary of the method: as §2
Rattus norvegicus [15] = test: Toxicity in Sprague-Dawley rat mononeuropathy pain model assessed as effect on contralateral paw pressure at 100 mg/kg, po after 45 mins by paw pressure test; assay type: organism-based; parameters: dose 100 mg/kg, route oral; conditions: in vivo, 0.75 h
Summary of the method: (§3)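 Same sciatic-ligation rat model, 14 days after surgery. Threshold measured on the non-operated contralateral hind paw by analgesimeter at 32 g/s; first-struggle endpoint; 250 g cut-off; pretest rats outside 40–75 g rejected. Compound given po in 10 ml/kg; readings at 15, 30 and 45 min.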

Rattus norvegicus [16] = test: Toxicity in Sprague-Dawley rat mononeuropathy pain model assessed as effect on contralateral paw pressure at 100 mg/kg, po after 30 mins by paw pressure test; assay type: organism-based; parameters: dose 100 mg/kg, route oral; conditions: in vivo, 0.5 h; summary of the method: as §3
Rattus norvegicus [17] = test: Toxicity in Sprague-Dawley rat mononeuropathy pain model assessed as effect on contralateral paw pressure at 100 mg/kg, po after 15 mins by paw pressure test; assay type: organism-based; parameters: dose 100 mg/kg, route oral; conditions: in vivo, 0.25 h; summary of the method: as §3
Rattus norvegicus [18] = test: Antinociceptive activity in Sprague-Dawley rat mononeuropathy pain model assessed as increase in injured paw pressure at 30 mg/kg, po after 45 mins by paw pressure test relative to non-treated control; assay type: functional; summary of the method: as §2
Rattus norvegicus [19] = test: Antinociceptive activity in Sprague-Dawley rat mononeuropathy pain model assessed as increase in injured paw pressure at 30 mg/kg, po after 30 mins by paw pressure test relative to non-treated control; assay type: functional; summary of the method: as §2
Rattus norvegicus [20] = test: Antinociceptive activity in Sprague-Dawley rat mononeuropathy pain model assessed as increase in injured paw pressure at 30 mg/kg, po after 15 mins by paw pressure test relative to non-treated control; assay type: functional; summary of the method: as §2
Rattus norvegicus [21] = test: Toxicity in Sprague-Dawley rat mononeuropathy pain model assessed as effect on contralateral paw pressure at 30 mg/kg, po after 45 mins by paw pressure test; assay type: organism-based; parameters: dose 30 mg/kg, route oral; conditions: in vivo, 0.75 h; summary of the method: as §3
Rattus norvegicus [22] = test: Toxicity in Sprague-Dawley rat mononeuropathy pain model assessed as effect on contralateral paw pressure at 30 mg/kg, po after 30 mins by paw pressure test; assay type: organism-based; parameters: dose 30 mg/kg, route oral; conditions: in vivo, 0.5 h; summary of the method: as §3
Rattus norvegicus [23] = test: Toxicity in Sprague-Dawley rat mononeuropathy pain model assessed as effect on contralateral paw pressure at 30 mg/kg, po after 15 mins by paw pressure test; assay type: organism-based; parameters: dose 30 mg/kg, route oral; conditions: in vivo, 0.25 h; summary of the method: as §3

SMILES: CCCCCOc1ccc2c(c1)n1ncc(I)c1n[n+]2[O-]
- inhibition (Bos taurus): > 80%
- Time (Mus musculus [1]): 9.1 s
- Time (Mus musculus [2]): 17.5 s
- Time (Mus musculus [3]): 10.4 s
- Time (Mus musculus [4]): 17.1 s
- Time (Mus musculus [5]): 9.8 s
- Time (Mus musculus [6]): 16.7 s
- Time (Mus musculus [7]): 9.2 s
- Time (Mus musculus [8]): 18.3 s
- Activity (Mus musculus [9]): Active
- Activity (Mus musculus [10]): inactive
- Activity (Mus musculus [11]): 0%
- Activity (Rattus norvegicus [12]): 33.9 g
- Activity (Rattus norvegicus [13]): 38.4 g
- Activity (Rattus norvegicus [14]): 39.2 g
- Activity (Rattus norvegicus [15]): 60.5 g
- Activity (Rattus norvegicus [16]): 61.3 g
- Activity (Rattus norvegicus [17]): 57.4 g
- Activity (Rattus norvegicus [18]): 34.2 g
- Activity (Rattus norvegicus [19]): 37.5 g
- Activity (Rattus norvegicus [20]): 35.6 g
- Activity (Rattus norvegicus [21]): 63.1 g
- Activity (Rattus norvegicus [22]): 61.2 g
- Activity (Rattus norvegicus [23]): 57.3 g
